Measurements published in ChEMBL document CHEMBL5038617, “1,2,4-Triazole-3-thione compounds with a 4-ethyl alkyl/aryl sulfide substituent are broad-spectrum metallo-β-lactamase inhibitors with re-sensitization activity” (Eur J Med Chem, 2021).

Experiments:
[1] = Cytotoxicity against human PBMC cells assessed as cell viability measured after 24 hrs by flowcytometry method; type: toxicity, cell-based; conditions: pbmc
Procedure, shortened: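 PBMC from four individual donors were isolated by density centrifugation, frozen, thawed and resuspended at 1.10e6/mL in RPMI with 10% FBS. Compound added from 20 mM DMSO stock by serial dilution in RPMI; final concentrations 500–7.8 µM, in duplicate. After 24 h, live cells counted by flow cytometry using FSC/SSC gating. IC50 calculated for each donor.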

[2] = system: Klebsiella pneumoniae; test: Synergistic antibacterial activity against Klebsiella pneumonia 7023 clinical isolate strain producing Metallo-beta-lactamase VIM-1 assessed as meropenem MIC in presence of meropenem incubated for 24 hrs by broth microdilution method; type: functional
Procedure, shortened: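 CLSI broth microdilution in Mueller-Hinton broth with 5 × 10^4 CFU/well. Meropenem two-fold serial dilutions tested with and without inhibitor fixed at 32 µg/mL, inhibitor added before antibiotic. DMSO ≤1%. […] Growth controls included. Triplicate.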

[3] = system: HeLa; test: Cytotoxicity against human HeLa cells assessed as LDH release measured after 24 hrs by CytoTox96 nonradioactive assay; type: functional, cell-based
Procedure, shortened: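 HeLa cells (20,000/well) incubated 24 h at 37 °C, 5% CO2 in DMEM with 10% FBS, 4.5 mg/mL glucose and 2 mM L-glutamine, with compound up to 250 µM. LDH release measured. Medium-only control and Triton X-100 maximum-release control included. % cytotoxicity = 100 × sample/maximum release. IC50 taken as 50% cytotoxicity.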

[4] = Inhibition of bacterial Metallo-beta-lactamase IMP-1 (unknown origin) assessed as substrate hydrolysis using meropenem as substrate by UV-visible spectrometry analysis; design: species or system Bacteria
Procedure, shortened: (§1)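 Purified MBL enzyme at 1–70 nM final, in 50 mM HEPES pH 7.5 at 30 °C with 0.5% DMSO. Reporter substrate 150 µM imipenem or meropenem; hydrolysis read at 300 nm. […] Ki measured when inhibition exceeded 75%, by competitive-model v0/vi vs [I] slope or Dixon plot. Some runs used 10 min enzyme–inhibitor preincubation. Triplicate.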

[5] = Inhibition of bacterial Metallo-beta-lactamase VIM-1 (unknown origin) assessed as substrate hydrolysis using meropenem as substrate by UV-visible spectrometry analysis; design: species or system Bacteria; procedure, shortened: as §1
[6] = Inhibition of bacterial Metallo-beta-lactamase VIM-2 (unknown origin) assessed as substrate hydrolysis using meropenem as substrate by UV-visible spectrometry analysis; design: species or system Bacteria; procedure, shortened: as §1
[7] = Inhibition of bacterial Metallo-beta-lactamase VIM-4 (unknown origin) assessed as substrate hydrolysis using meropenem as substrate by UV-visible spectrometry analysis; design: species or system Bacteria; procedure, shortened: as §1
[8] = Inhibition of bacterial New Delhi metallo-beta-lactamase 1 (unknown origin) assessed as substrate hydrolysis using meropenem as substrate by UV-visible spectrometry analysis; design: species or system Bacteria; procedure, shortened: as §1
[9] = system: Klebsiella pneumoniae; test: Synergistic antibacterial activity against Klebsiella pneumonia VA 416/02 clinical isolate strain producing Metallo-beta-lactamase VIM-4 assessed as meropenem MIC in presence of meropenem incubated for 24 hrs by broth microdilution method; conditions: VA 416/02, 24 h
[10] = target: Hydroxyacylglutathione hydrolase, mitochondrial (Homo sapiens, UniProt Q16775); test: Inhibition of recombinant human Glyoxalase-2 assessed as reduction of substrate level using S-D-lactoylglutathione as substrate by spectrophotometric method
Procedure, shortened: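 Recombinant human glyoxalase II (5–25 nM) in 100 mM MOPS pH 7.2 at 25 °C. Substrate S-D-lactoylglutathione loss followed at 240 nm (ε 3.1 mM−1cm−1). Inhibitor in DMSO added to the substrate mix, and the reaction started with enzyme. Duplicate.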

S=c1[nH]nc(-c2ccccc2)n1CCSCc1ccccc1
IC50 [1]: Non-Toxic
MIC [2]: 2 µg/mL
IC50 [3]: 152 µM
Ki [4]: 19.6 µM
Ki [5]: 0.21 µM
Ki [6]: 0.24 µM
Ki [7]: 0.31 µM
Ki [8]: 22.3 µM
MIC [9]: 4 µg/mL
IC50 [10]: 52 µM
